# NRP1-CendR mod: modulators of CendR peptide binding to human neuropilin-1; inhibition, % at 25 µM; FAM-RPARPAR peptide binding to NRP-1, fluorescence polarization; O14786; 0.85% of 360,000 active; AID 602438;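 active means inhibition or corrected inhibition above about 18%, plus a signal ratio from 0.5 to 1.5, limit read from the data, passing the limit was not always enough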
# FAS TE block: FAS thioesterase (human) inhibition. P49327. recombinant FAS-TE, OMFH fluorogenic substrate, fluorescence endpoint. inhibition, % at 15 µM. 0.67% of 360,000 active;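 active means compounds whose normalised, plate-corrected inhibition of enzyme fluorescence in the single-dose primary screen is 50% or more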
# CaV13 FRET inh: Primary screen for inhibitors of IQ motif and Ca2+-dependent inactivation inhibitor domain binding in CACNA1D, Förster resonance energy transfer in living cells, …. HEK cells, CFP/YFP FRET ICDI-IQ, plate reader, 10 min; percent FRET-ratio fall versus neutral wells. inhibition, % at 12.3 µM. 0.098% of 340,000 active;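 active means mean replicate inhibition of at least 30% and at least 1% of replicates passing that level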
# Arr AP2 block: human beta-arrestin and AP2 interaction inhibition; FITC-arrestin peptide / GST-AP2 beads, flow cytometry; AP2 beta2 appendage carries R879A mutation; inhibition, % at 10 µM; 0.31% of 340,000 active; AID 504490;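 active means inhibition above a set limit, near 3 SD of compounds lacking own fluorescence, cut at about 54% in these data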
#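 System: GST-AP2 R879A glutathione beads; medium: PBS, Tween 20 0.05%, BSA 0.1%; reagent: fluorescein-tagged arrestin peptide at 50 nM final; schedule: pre-incubation 12 min, peptide binding 1 h, room temperature; detection: flow cytometry, FL1 (488/535 nm); read-out: inhibition as reduced fluorescein signal on beads, percent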
# ADAM17 inh: ADAM17 inhibition, QFRET primary screen. P78536. recombinant ADAM17, EDANS/DABCYL FRET peptide cleavage. inhibition, % at 6.95 µM. 0.83% of 370,000 active;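 active means inhibition above the mean of compounds lying between control limits plus 3 SD, set per campaign, cut at about 8.5% in these data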
# ADAM10 inh: inhibits human ADAM10. O14672. recombinant ADAM10, EDANS/DABCYL FRET peptide cleavage, 3 h. inhibition, % at 7 µM. 0.62% of 370,000 active. AID 720582;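 active means inhibition above a per-campaign cutoff equal to the mean of compounds falling between control-based bounds plus 3 SD, cut at about 20% in these data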
# FAS-TE conf: confirmation of human fatty acid synthase thioesterase inhibitors; shares compounds with FAS TE block; 45% of 2,300 active; recombinant FAS-TE, OMFH fluorogenic substrate, fluorescence; inhibition, % at 15 µM;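 active means compounds inhibiting the enzyme by at least 50% at 15 µM in any one of the replicates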
# Hits are given with their value; - = inactive; . = no result given; ! = not confirmed by another sample. Only some compounds are listed: those with a hit (about 2.9% of all), similar ones and a draw of the others.
SMILES,NRP1-CendR mod,FAS TE block,CaV13 FRET inh,Arr AP2 block,ADAM17 inh,ADAM10 inh,FAS-TE conf
Cc1c(NC(=O)c2c(F)c(F)c(F)c(F)c2F)c(=O)n(-c2ccccc2)n1C,-,-,-,-,-,-,.
Cc1ccc(S(=O)(=O)N(C)C)cc1-n1c(SCC(=O)Nc2ccc(F)c(F)c2F)nc2ccccc2c1=O,-,68,-,-,-,-,-
O=C1CN(C(=O)/C=C/c2ccc(Cl)cc2Cl)CCN1,-,-,-,-,-,-,.
O=C(Nc1ccc(S(=O)(=O)N2CCOCC2)cc1)c1cc([N+](=O)[O-])ccc1Cl,-,65,-,-,-,-,-
O=C1C(Cc2ccccc2)Nc2ncnc(N3CCN(c4ccccc4)CC3)c2N1Cc1ccc(Br)cc1 (centres undefined),-,83!,-,-,-,-,-
COc1ccc2c(c1C(=O)/C=C/c1ccccc1)OC(C)(C)C=C2,.,.,.,.,-,-,.
C#CCN1Cc2ccccc2Oc2cc(Br)ccc2S1(=O)=O,-,-,-,-,-,-,.
COC(=O)[C@@]12C[C@@H](CC(=O)N3CCN(C(=O)C4CC4)CC3)C(=O)N(CCc3ccc(OC)c(OC)c3)C1=CCC(C)(C)C2,-,.,-,.,-,-,.
C=CCN1C(=O)c2n[nH]c(C)c2C1c1ccc(C)cc1 (centres undefined),.,.,-,.,-,-,.
O=C(CSc1nnc(-c2cccs2)o1)OCc1ccccc1,-,-,-,-,-,-,.
CC(C)(C)c1ccc(OCCCC(=O)NNC(=O)c2ccccc2O)cc1,-,-,-,-,-,-,.
Cc1cccn2c(=O)c(/C=C(\C#N)C(=O)NCc3ccco3)c(N3CCCCCC3)nc12,-,53,-,-,-,-,-
CC(C)(C)C(=O)OCc1ccc(C2=CC(=O)CC(C)(C)C2=O)cc1,-,82,-,.,-,-,82
CC(C)C[C@H]1C(=O)N2CCC[C@H]2[C@]2(O)O[C@](NC(=O)C3C=C4c5cccc6[nH]c(Br)c(c56)C[C@H]4N(C)C3)(C(C)C)C(=O)N12 (some centres undefined),-,52.1,-,-,-,-,-
Cc1noc(NS(=O)(=O)c2ccc(NS(=O)(=O)c3ccc(C(C)(C)C)cc3)cc2)c1C,-,-,-,.,-,-,.
Cc1ccc(N2C(=O)C(Cl)=C(N3CCOCC3)C2=O)c(C)c1,-,-,-,-,-,-,.
Cc1csc2c(=O)sc(NC(=O)c3ccc(F)cc3Cl)nc12,-,84,-,-,-,-,-
CCOCCCn1c(=NC(C)=O)c(C#N)cc2c(=O)n3cccc(C)c3nc21,-,-,-,-,-,-,.
COC(=O)C1=C(C(=O)OC)[C@@H]2N(Cc3ccccc3)c3ccccc3[C@@]23C[C@@H](C(=O)OC)N(C(=O)CC(C)C)C3=N1,-,77,-,-,-,-,-
Cc1ccc(S(=O)(=O)N(C)CC(=O)N(C)Cc2cccs2)cc1,-,-,-,.,-,-,.
CC1CC(C)CN(C(=O)COC(=O)c2cccc([N+](=O)[O-])c2)C1 (centres undefined),-,-,-,-,-,-,.
COc1cc(CC(=O)N2c3ccccc3N=C(c3ccccc3)C2C(=O)NCc2ccccc2)cc(OC)c1 (centres undefined),-,.,-,.,-,-,.
COC(=O)CC(NC(=O)Nc1ccc(C)cc1)c1cccc([N+](=O)[O-])c1 (centres undefined),-,53,-,-,-,-,65
O=C(C[C@H]1C[C@H](C(=O)N2CCOCC2)[C@@]2(CCC3CCCC3)c3[nH]c4cc(-c5ccco5)ccc4c3CCN2C1=O)NCCc1ccccn1,-,64.5,-,-,-,-,71.0
CC(C)(C)OC(=O)N1CCCC(C(=O)Nc2ccc(C(=O)NC3CC3)cc2)C1 (centres undefined),-,-,-,-,-,-,.
SMILES,NRP1-CendR mod,FAS TE block,CaV13 FRET inh,Arr AP2 block,ADAM17 inh,ADAM10 inh,FAS-TE conf
Cc1ccc(NC(=O)[C@@H]2O[C@H](CO)[C@@H](O)[C@H]2O)cc1C(F)(F)F,-,-,-,.,-,-,.
CC(C)CN(C(=O)c1ccc(S(=O)(=O)N2CCCCC2)cc1)C1CCS(=O)(=O)C1 (centres undefined),-,-,-,-,-,-,.
COc1ccc(/C=C2\SC(=O)N(CCNC(=O)C3CCN(S(=O)(=O)c4cccs4)CC3)C2=O)cc1,-,54.5,-,-,-,-,-
CC(=O)Nc1ccc(C(=O)COC(=O)c2ccco2)c(F)c1,-,-,-,-,-,-,.
OC(c1ccccc1)c1nc(-c2cccc(C(F)(F)F)c2)cs1 (centres undefined),-,-,-,.,-,-,.
CC(=O)[C@@H]1[C@@H]2C(=O)N(c3ccc(F)c(Cl)c3)C(=O)[C@@H]2C2c3ccccc3C=CN21 (some centres undefined),.,.,.,.,-,-,.
CCOC(=O)[C@H](Cc1ccccc1)NC(=O)[C@H]1C[C@@]2(N3CCCCC3)c3ccccc3N(C(=O)OC(C)(C)C)[C@H]2N1C(=O)OC(C)(C)C,.,.,.,.,-,-,.
CC1C(=O)CC(c2ccc([N+](=O)[O-])cc2)NC1c1ccc([N+](=O)[O-])cc1 (centres undefined),-,52,-,-,-,-,-
CC(C)Oc1ccc(CN2CCC2(C)C(=O)NCc2cccc3ccccc23)cc1 (centres undefined),-,-,-,.,-,-,.
CC(C)c1ccc(NC(=O)C2Cc3c(-c4ccco4)ccnc3O2)cc1 (centres undefined),-,-,-,.,-,-,.
O=C(N/C(=C/c1ccccc1)C(=O)N1CCOCC1)c1ccc([N+](=O)[O-])cc1,-,53,-,-,-,-,47
CN(CCc1ccccc1)C(=O)c1ccc(NC(=O)Cc2cccc(NC(=O)C3CCN(S(=O)(=O)c4cccc([N+](=O)[O-])c4)CC3)c2)cc1,-,55,-,-,-,-,-
O=C(C[C@H]1C[C@H](C(=O)N2CCOCC2)[C@@]2(CCC3CCCC3)c3[nH]c4ccc(Cl)cc4c3CCN2C1=O)NCCN1CCOCC1,-,84.6,-,-,-,-,76.3
CC1(C)CC2CC(C)(CN2S(=O)(=O)c2ccc(C(=O)Nc3ccc(Cl)c(S(=O)(=O)N4CCOCC4)c3)cc2)C1 (centres undefined),-,80,.,-,-,-,-
CN(CCc1ccccc1)C(=O)c1ccc(NC(=O)Cc2ccc(NC(=O)C3CCN(S(=O)(=O)c4cccc([N+](=O)[O-])c4)CC3)cc2)cc1,-,62,-,-,-,-,-
